According to publication PMC3204611 (Cancer prevention research (Philadelphia, Pa.), 2010):
Entries after “also recorded” stand apart in the source; their conditions may differ. Like-named read-outs stand apart in the source and are kept apart here.

How the values were obtained:
[1] = Single-dose pharmacokinetics of 9cUAB30 in healthy volunteers; format: in vivo, human
[2] = Toxicity / adverse events; format: in vivo, human
Summary of the method: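 Healthy adults aged 18-65 years took one oral dose (5, 10 or 20 mg) in the morning on an empty stomach. Dose cohorts were escalated in sequence and subjects stayed 24 h as inpatients. Toxicity was assessed on day 8, with contact on day 30, and graded by NCI-CTCAE. Serum TG was taken at screening, 24 h and day 8. Dose versus TG change was tested by Jonckheere-Terpstra.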

[3] = Stability of 9cUAB30 in spiked human plasma and urine stored at -70 °C; format: in vitro ADME
Summary of the method: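 Blank human plasma and urine were spiked from a 1 μg/mL stock standard to 10 and 40 ng/mL (plasma, urine) and 100 ng/mL (urine only), then held at -70 °C for 12 weeks. Samples were run in triplicate by LC-MS/MS after liquid-liquid extraction with 9-cis-RA as internal standard. LLOQ was 1.56 ng/mL.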

Human hepatocytes = settings: treatment up to 50 μmol/L; cited from earlier work
[4] = system: human breast cancer cells; settings: cited from earlier work
[5] = system: N-methyl-N-nitrosourea (MNU)-induced mammary cancer; settings: cited from earlier work; for average tumors per animal: controls 6.0
[6] = rats, 7 days, cited from earlier work
RAR = settings: relative to 9-cis-RA and other RA; cited from earlier work
colony formation = settings: 0.1 μmol/L (29 ng/mL); cited from earlier work
[7] = system: KLF4-mediated tumor initiation; settings: cited from earlier work
[8] = doses significantly higher than needed for chemopreventive activity; cited from earlier work
[9] = single dose 5, 10 or 20 mg, 14 subjects
[10] = single dose 5, 10 or 20 mg, all subjects n = 14

## CC(=C/C=C/C(C)=C/C(=O)O)/C=C1\CCCc2ccccc21 [9cUAB30, (2E,4E,6Z,8E)-8-(3′,4′-Dihydro-1′(2′H)-naphthalen-1′-ylidene)-3,7-dimethyl-2,4,6-octatrienoic Acid]
[1]; assuming 1 compartment, first-order elimination, extrapolated from 20-mg dose
  dose required to achieve maximal concentrations of 0.294 μg/mL: 60 mg
[1]; human, urine and plasma, po
  CL renal: 0.3 to 1.72 mL/min
[1]; single oral dose, fasted healthy volunteers
  oral availability: orally available
[2]; 10-mg dose level, 6 subjects
  patients with grade 2 toxicity: 1
[2]; day 8, all subjects, screening 116 ± 34.8
  Mean TG levels: 114 ± 44.5
[2]; differences between the treatment groups 5, 10, 20 mg
  change in TG levels from baseline: not statistically significant; also recorded: did not significantly increase change in serum TGs
[2]; dose level 5 mg
  subjects with ≥ grade 2 toxicity: No subjects
[2]; dose level 20 mg
  subjects with ≥ grade 2 toxicity: No subjects
[2]; [9]
  grade 3 or 4 toxicities: no grade 3 or 4 toxicities reported
  patients experiencing grade 2 toxicity: 1
  tolerability: well tolerated
[2]; [10]
  Diarrhea, Grade II, patients (%): 0
  Dizziness, Grade I, patients (%): 0
  Elevated chloride, Grade II, patients (%): 0
  Elevation in cholesterol, Grade II, patients (%): 0
  Elevation in triglycerides, Grade II, patients (%): 0
  Fatigue, Grade I, patients (%): 0
  Headache, Grade II, patients (%): 0
  Nasal congestion, Grade II, patients (%): 0
  Nausea and vomiting, Grade I, patients (%): 0
  Reduced hemoglobin, Grade II, patients (%): 0
[3]; human plasma, −70 °C, 10 and 40 ng/mL
  stability in plasma: stable for 12 weeks
[3]; human urine, −70 °C, 10, 40 and 100 ng/mL
  stability in urine: stable for 12 weeks
Human hepatocytes
  cytotoxicity: no signs of cytotoxicity
[4]
  cell proliferation: significant inhibition of cell proliferation
[5]; 200 mg/kg/d diet
  decrease of MNU-induced mammary cancer incidence compared to controls: 63%
[5]; 9cUAB30 150 mg/kg of diet
  average tumors per animal: 4.3 tumors per animal
[6]; 200 or 800 mg/kg of diet
  effect on serum TG levels: did not affect serum TG levels
RAR
  RAR-binding activity: little or no RAR-binding activity
Colony formation
  colony formation, % of untreated cells: 62%
[7]
  concentration required to prevent KLF4-mediated tumor initiation: 1 µmol/L
[7]; printed conversion of 1 μmol/L
  concentration required to prevent KLF4-mediated tumor initiation: 294 ng/mL
[8]
  toxicity in animal models: toxicity was not reported

## CC/C(=C(\c1ccccc1)c1ccc(OCCN(C)C)cc1)c1ccccc1 [tamoxifen, reference compound]
[5]; tamoxifen 0.4 mg/kg of diet
  average tumors per animal: 4.6 tumors per animal

## CC1=C(/C=C/C(C)=C\C=C\C(C)=C\C(=O)O)C(C)(C)CCC1 [9-cis-RA, 9-cis-retinoic acid, reference compound]
[6]; 60 mg/kg of diet
  increase of serum TGs compared to untreated controls: 5 fold
